From ChEMBL document CHEMBL4024796, “Phenylthiomethyl Ketone-Based Fragments Show Selective and Irreversible Inhibition of Enteroviral 3C Proteases” (J Med Chem, 2018)
One block for each compound: values may come before it. Active and inactive are the calls of the source. No cut-off for these calls is given here.

Experiments:
[1] = molecular target: Genome polyprotein (Coxsackievirus B3 (strain Nancy)) (UniProt P03313); assay: Irreversible inhibition of Coxsackievirus B3 C-terminal His6-tagged protease 3C expressed in Escherichia coli BL21(DE3) assessed as thioether adduct formation after 60 mins by MALDi-TOF spectral analysis
Target sequence in this assay (P03313 whole entry): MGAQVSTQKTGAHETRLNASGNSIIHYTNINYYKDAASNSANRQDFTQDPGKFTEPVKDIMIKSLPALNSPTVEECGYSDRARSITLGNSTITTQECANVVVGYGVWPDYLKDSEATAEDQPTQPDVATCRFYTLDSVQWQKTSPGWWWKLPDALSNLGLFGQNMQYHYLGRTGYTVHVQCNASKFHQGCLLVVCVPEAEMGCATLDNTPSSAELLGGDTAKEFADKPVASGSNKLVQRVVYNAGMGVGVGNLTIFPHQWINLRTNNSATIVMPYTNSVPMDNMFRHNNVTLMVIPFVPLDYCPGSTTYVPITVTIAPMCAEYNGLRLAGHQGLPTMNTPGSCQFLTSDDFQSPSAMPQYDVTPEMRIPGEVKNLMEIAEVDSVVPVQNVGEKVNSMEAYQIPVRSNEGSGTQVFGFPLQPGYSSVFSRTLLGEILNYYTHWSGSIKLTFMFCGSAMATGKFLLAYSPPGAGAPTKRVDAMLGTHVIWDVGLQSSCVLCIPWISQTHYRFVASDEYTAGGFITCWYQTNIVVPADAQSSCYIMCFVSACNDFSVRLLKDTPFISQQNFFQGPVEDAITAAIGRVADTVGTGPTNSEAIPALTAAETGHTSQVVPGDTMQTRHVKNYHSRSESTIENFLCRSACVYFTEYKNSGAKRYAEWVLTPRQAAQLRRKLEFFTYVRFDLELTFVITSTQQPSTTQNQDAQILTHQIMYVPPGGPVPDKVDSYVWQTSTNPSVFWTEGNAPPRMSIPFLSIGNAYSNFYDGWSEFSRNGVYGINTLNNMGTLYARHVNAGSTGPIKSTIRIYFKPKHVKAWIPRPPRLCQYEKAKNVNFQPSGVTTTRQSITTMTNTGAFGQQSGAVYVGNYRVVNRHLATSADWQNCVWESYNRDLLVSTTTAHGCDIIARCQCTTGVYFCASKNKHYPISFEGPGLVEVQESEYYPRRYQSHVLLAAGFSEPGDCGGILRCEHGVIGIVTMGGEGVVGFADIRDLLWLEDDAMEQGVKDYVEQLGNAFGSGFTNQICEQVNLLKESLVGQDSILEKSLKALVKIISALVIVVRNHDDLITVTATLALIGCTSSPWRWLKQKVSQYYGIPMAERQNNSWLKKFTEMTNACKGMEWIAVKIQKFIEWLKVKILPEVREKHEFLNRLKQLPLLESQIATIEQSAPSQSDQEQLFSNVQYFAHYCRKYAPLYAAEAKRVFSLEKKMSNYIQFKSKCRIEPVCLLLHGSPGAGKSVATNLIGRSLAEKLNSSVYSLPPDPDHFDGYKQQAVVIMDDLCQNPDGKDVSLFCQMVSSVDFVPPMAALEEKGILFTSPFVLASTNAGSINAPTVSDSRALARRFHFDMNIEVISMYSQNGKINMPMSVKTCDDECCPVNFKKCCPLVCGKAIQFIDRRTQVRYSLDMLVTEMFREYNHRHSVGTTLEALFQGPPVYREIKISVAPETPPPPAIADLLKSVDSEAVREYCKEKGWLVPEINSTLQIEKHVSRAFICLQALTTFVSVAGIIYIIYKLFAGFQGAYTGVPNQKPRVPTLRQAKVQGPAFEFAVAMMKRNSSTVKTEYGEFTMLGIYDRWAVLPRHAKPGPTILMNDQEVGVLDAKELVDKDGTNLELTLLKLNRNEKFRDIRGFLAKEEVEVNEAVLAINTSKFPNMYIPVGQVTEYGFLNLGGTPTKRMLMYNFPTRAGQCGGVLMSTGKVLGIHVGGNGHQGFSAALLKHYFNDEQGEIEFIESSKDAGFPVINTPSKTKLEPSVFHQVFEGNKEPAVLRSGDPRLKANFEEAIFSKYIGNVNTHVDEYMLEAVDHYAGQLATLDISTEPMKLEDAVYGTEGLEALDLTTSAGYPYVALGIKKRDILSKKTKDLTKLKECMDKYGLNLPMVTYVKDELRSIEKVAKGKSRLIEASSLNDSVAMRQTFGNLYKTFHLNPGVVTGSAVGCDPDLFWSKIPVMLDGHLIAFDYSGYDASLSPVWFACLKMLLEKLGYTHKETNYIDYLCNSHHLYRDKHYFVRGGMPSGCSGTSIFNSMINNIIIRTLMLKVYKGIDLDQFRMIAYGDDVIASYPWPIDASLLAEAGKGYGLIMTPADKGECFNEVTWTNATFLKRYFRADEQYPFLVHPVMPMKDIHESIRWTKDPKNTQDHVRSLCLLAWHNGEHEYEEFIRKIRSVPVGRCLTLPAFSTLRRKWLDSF

[2] = molecular target: Genome polyprotein (Coxsackievirus B3 (strain Nancy)) (UniProt P03313); assay: Inhibition of Coxsackievirus B3 C-terminal His6-tagged protease 3C expressed in Escherichia coli BL21(DE3) at 650 uM using N-Dabcyl-KTLEALFQGPPVYE-(Edans)-NH2 as substrate after 30 mins by fluorescence assay relative to control
How it was run: (§1)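 Enzyme added from 40 μM and substrate from 20 μM working solutions, inhibitor in DMSO, DMSO alone as control. Fluorescence read at ex 355/em 538 nm over 30 min, triplicates. Apparent IC50 from a Hill-type fit of initial velocities; kobs for covalent reversible inhibition from progress-curve fits.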
Target sequence in this assay (P03313 whole entry): as above

[3] = test system: enterovirus D68; assay: Binding affinity to Enetrovirus D68 C-terminal His6-tagged protease 3C at Cys147 residue expressed in Escherichia coli BL21(DE3) assessed as adduct formation after 30 mins by fluorescence assay
[4] = molecular target: Genome polyprotein (Coxsackievirus B3 (strain Nancy)) (UniProt P03313); assay: Inhibition of Coxsackievirus B3 C-terminal His6-tagged protease 3C expressed in Escherichia coli BL21(DE3) at 100 uM using N-Dabcyl-KTLEALFQGPPVYE-(Edans)-NH2 as substrate preincubated up to 60 mins followed by substrate addition by fluorescence assay; conditions: TDE = time-dependent effect
How it was run: (§2)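 CVB3 3Cpro preincubated with inhibitor (or DMSO control) in 100 mM HEPES-NaOH pH 7.5, 1 mM EDTA, 0.01% Triton X, lid-covered, for 60, 40, 20 or 0 min. Substrate then added and reaction followed 60 min (ex 355/em 538 nm). Relative activity calculated per 5-min step versus control. Triplicates per incubation time.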
Target sequence in this assay (P03313 whole entry): as above

[5] = molecular target: Genome polyprotein (Coxsackievirus B3 (strain Nancy)) (UniProt P03313); assay: Irreversible inhibition of Coxsackievirus B3 C-terminal His6-tagged protease 3C expressed in Escherichia coli BL21(DE3) assessed as protein-compound adduct formation after 60 mins by LC-MS analysis
Target sequence in this assay (P03313 whole entry): as above

[6] = molecular target: Genome polyprotein (Coxsackievirus B3 (strain Nancy)) (UniProt P03313); assay: (§3) Inhibition of Coxsackievirus B3 C-terminal His6-tagged protease 3C expressed in Escherichia coli BL21(DE3) using N-Dabcyl-KTLEALFQGPPVYE-(Edans)-NH2 as substrate after 30 mins by fluorescence assay
How it was run: (§4)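 FRET cleavage assay in 100 mM HEPES-NaOH pH 7.5, 1 mM EDTA, 0.01% Triton X. Enzyme added from a 40 µM stock, substrate diluted to 20 µM before addition. Inhibitor in DMSO, DMSO alone as control. Fluorescence at 538 nm (ex 355 nm) over 30 min, triplicates. Apparent IC50 from nonlinear fit of vi/v0 = 1/(1+[I]/IC50)^h. Ki from koff/kon for covalent reversible binding.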
Target sequence in this assay (P03313 1541-1723 limits assumed): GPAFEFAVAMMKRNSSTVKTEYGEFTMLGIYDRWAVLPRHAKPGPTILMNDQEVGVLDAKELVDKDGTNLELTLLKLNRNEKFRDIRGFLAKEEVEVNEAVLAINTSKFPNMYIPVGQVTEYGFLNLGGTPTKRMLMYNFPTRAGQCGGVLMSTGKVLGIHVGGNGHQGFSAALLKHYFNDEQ

[7] = molecular target: Genome polyprotein (Coxsackievirus B3 (strain Nancy)) (UniProt P03313); assay: Irreversible inhibition of Coxsackievirus B3 C-terminal His6-tagged protease 3C expressed in Escherichia coli BL21(DE3) after 60 mins by LC-MS analysis
Target sequence in this assay (P03313 whole entry): as the sequence (P03313 whole entry) above

[8] = test system: enterovirus D68; assay: Irreversible inhibition of Enetrovirus D68 C-terminal His6-tagged protease 3C expressed in Escherichia coli BL21(DE3) assessed as ratio of Kinact to Ki using N-Dabcyl-KTLEALFQGPPVYE-(Edans)-NH2 as substrate after 30 mins by fluorescence assay
How it was run: (§5)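 Same FRET assay (HEPES-NaOH 100 mM, EDTA 1 mM, Triton X 0.01%, pH 7.5; ex 355/em 538 nm; triplicates). kobs for irreversible inhibition obtained by fitting progress curves to [P]=vi/kobs(1−e^(−kobs·t)). kinact/KI taken from the slope of the linear portion of kobs versus inhibitor concentration.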

[9] = molecular target: Genome polyprotein (Coxsackievirus B3 (strain Nancy)) (UniProt P03313); assay: Irreversible inhibition of Coxsackievirus B3 C-terminal His6-tagged protease 3C expressed in Escherichia coli BL21(DE3) assessed as ratio of Kinact to Ki using N-Dabcyl-KTLEALFQGPPVYE-(Edans)-NH2 as substrate after 30 mins by fluorescence assay; how it was run: as §5
Target sequence in this assay (P03313 whole entry): as above

[10] = molecular target: T1, Genome polyprotein (Coxsackievirus B3 (strain Nancy), UniProt P03313); assay: Reversible inhibition of Coxsackievirus B3 C-terminal His6-tagged protease 3C expressed in Escherichia coli BL21(DE3) using N-Dabcyl-KTLEALFQGPPVYE-(Edans)-NH2 as substrate after 30 mins by fluorescence assay; how it was run: as §4
[11] = Reversible inhibition of Enetrovirus D68 C-terminal His6-tagged protease 3C expressed in Escherichia coli BL21(DE3) using N-Dabcyl-KTLEALFQGPPVYE-(Edans)-NH2 as substrate after 30 mins by fluorescence assay; set-up: species or system enterovirus D68; how it was run: as §1
[12] = molecular target: Genome polyprotein (Coxsackievirus B3 (strain Nancy)) (UniProt P03313); assay: Inhibition of Coxsackievirus B3 C-terminal His6-tagged protease 3C expressed in Escherichia coli BL21(DE3) using N-Dabcyl-KTLEALFQGPPVYE-(Edans)-NH2 as substrate preincubated up to 60 mins followed by substrate addition by fluorescence assay; conditions: TDE = time-dependent effect
How it was run: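 Enzyme and inhibitor (or DMSO) preincubated in assay buffer (HEPES-NaOH pH 7.5, EDTA, Triton X) for 60, 40, 20 or 0 min under a lid. Reaction started by FRET substrate addition and followed 60 min by fluorescence (ex 355/em 538 nm). Triplicates per incubation time. Relative activity calculated for every 5-min step of the reaction.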

[13] = Solubility of the compound; assay type: physicochemical
[14] = Glutathione reactivity assessed as GSH-adduct formation after 2 to 24 hrs by LC-MS/MS analysis
How it was run: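 Inhibitor in DMSO at 2.5 mM, mixed with equimolar glutathione in assay buffer (100 mM HEPES-NaOH, 1 mM EDTA, 0.01% Triton X, pH 7.5). Held at room temperature for 2 h and 24 h, with an aliquot taken by LC/MS after each period. Controls for each inhibitor omitted glutathione.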

[15] = test system: enterovirus D68; assay: Binding affinity to Enetrovirus D68 C-terminal His6-tagged protease 3C at Cys60 residue expressed in Escherichia coli BL21(DE3) assessed as adduct formation after 30 mins by fluorescence assay
[16] = Drug level in HEPES-NaOH buffer treated with 7,7-dimethyl-2,5-dioxo-5,6,7,8-tetrahydro-2H-chromene-3-carboxamide overnight by LC-MS analysis
[17] = molecular target: T1, Genome polyprotein; assay: as §3; how it was run: as §4
[18] = molecular target: Genome polyprotein (Coxsackievirus B3 (strain Nancy)) (UniProt P03313); assay: Inhibition of Coxsackievirus B3 C-terminal His6-tagged protease 3C expressed in Escherichia coli BL21(DE3) at 500 uM using N-Dabcyl-KTLEALFQGPPVYE-(Edans)-NH2 as substrate preincubated up to 60 mins followed by substrate addition by fluorescence assay; conditions: TDE = time-dependent effect; how it was run: as §2

T1 sequence (P03313 1541-1723 limits assumed): as the sequence (P03313 1541-1723 limits assumed) above

Compound: Cn1cc(C(=O)CSc2ccccc2)cc1C(N)=O
- inhibition [1]: Active
- inhibition [2]: Active
- Activity [3]: Active
- inhibition [4]: Tde
- inhibition [5]: Active
- inhibition [6]: Dose-dependent effect
- inhibition [7]: Active
- Ratio [8]: 21.3 M⁻¹ s⁻¹
- Ratio [9]: 16.8 M⁻¹ s⁻¹

Compound: CC(=O)c1cc(C(N)=O)n(C/C=C/c2ccccc2)c1
- Ki [10]: 197 µM
- Ki [11]: 422 µM
- inhibition [12]: Tde

Compound: NC(=O)c1cc(C(=O)C(Sc2ccccc2)Sc2ccccc2)cn1C/C=C/c1ccccc1
- Ki [10]: 272 µM
- inhibition [12]: Tde

Compound: CC1(C)CC(=O)c2cc(C(=O)O)c(=O)oc2C1
- Drug metabolism [16]: Metabolite detected

Compound: CC1(C)CC(=O)c2cc(C(N)=O)c(=O)oc2C1
- inhibition [2]: > 30%
- inhibition [6]: Dose-dependent effect
- IC50 [17]: 355 µM
- Ki [17]: 393 µM
- inhibition [18]: Tde

The next lines start with results.

- inhibition [2]: < 20%
Compound: Cn1cc(C(=O)CSc2nnnn2C)cc1C(N)=O

- inhibition [2]: inactive
Compound: O=C(CSc1ccccc1)c1ccccc1

- solubility [13]: Insoluble
Compound: NC(=O)n1cc(C(=O)c2cc(O)ccc2Cl)cn1

- inhibition [2]: < 20%
Compound: CC(=O)c1c(C)[nH]c(C(N)=O)c1C

- Activity [3]: Active
- inhibition [12]: Tde
- Ratio [8]: 160 M⁻¹ s⁻¹
- Ratio [9]: 54.4 M⁻¹ s⁻¹
Compound: NC(=O)c1cc(C(=O)CSc2ccccc2)cn1C/C=C/c1ccccc1
- Drug metabolism [14]: Metabolite detected

- Activity [3]: Active
- inhibition [12]: Tde
- Ratio [8]: 1210 M⁻¹ s⁻¹
- Ratio [9]: 1710 M⁻¹ s⁻¹
- Activity [15]: Active
Compound: NC(=O)c1cc(C(=O)CBr)cn1C/C=C/c1ccccc1
- Drug metabolism [14]: Metabolite detected

- inhibition [2]: inactive
Compound: Cc1ccc2[nH]c(C)c(C(=O)CSc3ccccc3)c2c1

- inhibition [2]: < 20%
Compound: Cn1cc(C(=O)Cn2cccc(C(F)(F)F)c2=O)cc1C(N)=O
